# PLC-gamma1 inh: PLC-gamma1 enzyme inhibitors, primary screen, biochemical, fluorescence, purified enzyme; 370,000 compounds, 0.84% hits; inhibition, % at 12.2 µM; 1-phosphatidylinositol 4,5-bisphosphate phosphodiesterase gamma-1 (Homo sapiens), P19174; fluorogenic substrate
# PLC-beta3 inh: human PLC-beta3 inhibitors, primary screen, biochemical, fluorescence; inhibition, % at 12.2 µM; AID 720704, 2013; 370,000 compounds, 0.18% hits; Purified PLC-beta3, fluorogenic substrate; 1-phosphatidylinositol 4,5-bisphosphate phosphodiesterase beta-3 (Homo sapiens), Q01970; in the data active = inhibition above about 11%
# ARFGAP1 inhibitor: inhibitors of rat ARFGAP1 GAP activity, primary screen, biochemical, fluorescence polarization, GDP tracer; 360,000 compounds, 0.26% hits; inhibition, % at 16.5 µM; Arfgap1-stimulated ARF1 GTP hydrolysis, GDP FP detection; ADP-ribosylation factor GTPase-activating protein 1 (Rattus norvegicus), Q62848;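 active = inhibition above a per-plate limit, mean inhibition of low control wells plus 3 SD, cut at about 25% in these data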
# Target sequence (Q62848 1-136 limits assumed): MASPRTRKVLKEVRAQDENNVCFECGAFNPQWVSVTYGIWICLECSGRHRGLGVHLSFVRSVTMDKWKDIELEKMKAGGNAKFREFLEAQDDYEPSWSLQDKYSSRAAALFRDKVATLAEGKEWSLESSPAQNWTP
#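 Material – truncated rat Arfgap1 GAP domain · Buffer or medium – HEPES-based buffer, pH 7.5 · Reagent – human ARF1(Δ1-17)-GTP substrate · Dosing – 16.5 µM single point, 1.26% DMSO · Schedule – GTP hydrolysis reaction 2 h at 25 °C · Technique – GDP detection by fluorescence polarization · Benchmarks – No-Arfgap1 wells (100%) versus DMSO full-reaction wells (0%) · Repeats – single replicate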
# HGIII-sPLA2 inh: human group III sPLA2 inhibitors, primary screen, biochemical, QFRET, BODIPY PC-A2 liposome substrate; inhibition, % at 12.2 µM; AID 743126, 2013; QFRET BODIPY PC-A2 liposome hydrolysis, fluorescence; 370,000 compounds, 0.56% hits;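 active = inhibition above mean plus 3 SD of compounds lying within the high and low control bounds, cut at about 19% in these data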
# ASAP1 inh: inhibitors of human ASAP1 ArfGAP activity, primary screen, biochemical, fluorescence polarization | Arf-GAP with SH3 domain, ANK repeat and PH domain-containing protein 1 (Homo sapiens), … | ASAP1-stimulated ARF1 GTP hydrolysis, GDP FP detection | inhibition, % at 16.5 µM | 360,000 compounds, 0.19% hits; in the data active = inhibition above about 25%
# Target sequence (Q9ULH1 325-724 limits assumed): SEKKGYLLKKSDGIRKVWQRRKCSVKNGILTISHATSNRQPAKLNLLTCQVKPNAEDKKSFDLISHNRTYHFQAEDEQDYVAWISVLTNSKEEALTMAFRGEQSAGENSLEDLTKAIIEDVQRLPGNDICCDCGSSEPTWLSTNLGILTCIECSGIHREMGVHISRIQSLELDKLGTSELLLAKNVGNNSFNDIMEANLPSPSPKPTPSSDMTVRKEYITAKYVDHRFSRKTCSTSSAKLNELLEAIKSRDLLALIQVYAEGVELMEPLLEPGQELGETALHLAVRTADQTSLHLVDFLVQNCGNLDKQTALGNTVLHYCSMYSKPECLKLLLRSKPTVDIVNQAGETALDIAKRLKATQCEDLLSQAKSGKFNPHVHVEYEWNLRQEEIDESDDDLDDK
# PLCg1 ctr: PLC-gamma1 enzyme inhibitors, counter-screen for PLC-beta3 inhibitor project, biochemical, fluorescence. shares compounds with PLC-gamma1 inh. purified PLC-gamma1, fluorogenic substrate. inhibition, % at 12.3 µM. 3,300 compounds, 3.1% hits. AID 743258, 2014
# PLCb3 confirm: PLC-beta3 inhibitor confirmation, biochemical, fluorescence, purified enzyme; shares compounds with PLC-gamma1 inh; fluorogenic substrate fluorescence; inhibition, % at 12.3 µM; 3,300 compounds, 1% hits; AID 743261, 2014; in the data active = inhibition above about 11%
# Hits are given with their value; - = inactive; . = no result shown. An excerpt weighted towards active compounds, which were near 1.9% of everything screened. Rule as the data show it, unless noted: active = inhibition above about 9.5%; inactive = the rest.
SMILES,PLC-gamma1 inh,PLC-beta3 inh,ARFGAP1 inhibitor,HGIII-sPLA2 inh,ASAP1 inh,PLCg1 ctr,PLCb3 confirm
CNC(=S)/N=C(/Nc1ccccc1)c1ccccc1,-,-,-,-,-,.,.
O=C(O)c1ccc(/C=N/Nc2ccc(C(F)(F)F)cn2)cc1,-,-,-,-,-,.,.
COc1cc(CNCCO)cc(Cl)c1OCc1ccccc1Cl,-,-,-,-,-,.,.
C=CCC12C=C(OC)C(=O)C(C1=O)C1c3ccccc3CC12 (stereo not given),-,-,.,-,.,.,.
CCCN1CCN(CCCNC(=O)C(CC)n2nc(C)c3sc4ccccc4c3c2=O)CC1 (stereo not given),-,-,-,-,-,.,.
COc1ccc([N+](=O)[O-])cc1NC(=O)C(C)OC(=O)CSC(C)C(=O)Nc1cc(C)on1 (stereo not given),10,-,-,-,-,-,-
CCn1c(Cc2cccs2)nnc1SCC(=O)Nc1cccc2ccccc12,-,-,.,-,.,.,.
COc1ccc(-c2cc(C(=O)N(C3CCCCC3)C3CCCCC3)no2)cc1,-,-,.,-,.,.,.
N=c1c2c(ccn1Cc1ccccc1)Oc1ccc3ccccc3c1C2c1ccccc1 (stereo not given),-,-,.,-,.,.,.
Cc1csc2c(NCCCN3CCOCC3)ncnc12,12.9,-,-,-,-,-,-
C=CCN(C)CC#Cc1ccccc1C,-,-,.,-,.,.,.
CCOc1ccc(NC(=O)n2ncc3c(C)cccc32)cc1,-,-,-,-,-,.,.
Cc1cc(NC(=O)C(C)SCC(=O)OC(C)C(=O)Nc2ccccc2C)no1 (stereo not given),-,-,-,-,-,.,.
Cc1ccc(C(=O)N(CC(=O)Nc2sc(C)c(C)c2C(N)=O)C2CCCC2)cc1,-,-,-,-,-,.,.
O=C(Nc1cccc(S(=O)(=O)C(F)F)c1)c1ccc(S(=O)(=O)N2CCOCC2)cc1,-,12.7,-,-,-,-,-
Cc1ccccc1CNC1CCCCC1,-,11.8,-,-,-,-,-
COC(=O)[C@]12C[C@H](CC(=O)NCCC(C)C)C(=O)N(Cc3ccc(Cl)cc3Cl)C1=C[C@H](C1CCCC1)O[C@@H]2C,11,-,.,-,.,-,-
CCCCc1ccc(N2C(=NC(=O)C3CCCO3)SC3CS(=O)(=O)CC32)cc1 (stereo not given),9.6,-,-,-,-,-,-
COCCCNC(=O)CS(=O)Cc1nc(-c2cccc(OC)c2)oc1C (stereo not given),66,-,-,-,-,-,-
Cc1cc2c(c(=O)o1)[C@@]1(C(=O)N(C)c3ccc([N+](=O)[O-])cc31)C1=C(CCCC1=O)O2,9.5,-,-,-,-,-,-
O=C(NCc1ccncc1)Nc1ccccc1,-,-,-,-,-,.,.
C[C@H]1CN(S(=O)(=O)C(C)(C)C)[C@@H](CCO)/C1=C\CCO,11,-,-,-,-,-,-
CN(C)S(=O)(=O)c1cc(NC(=O)[C@H](Cc2ccccc2)N2C(=O)c3ccccc3C2=O)ccc1Cl,-,10.8,-,-,-,-,-
CCCCCCSc1ccc([C@H]2N[C@@](CC(C)C)(C(=O)OC)[C@H]3C(=O)N(CC)C(=O)[C@@H]23)cc1,15.5,-,-,-,-,-,-
Cc1nc(Nc2c(Cl)cccc2Cl)sc1C(=O)Nc1ccccc1,9.6,-,-,-,-,-,-
SMILES,PLC-gamma1 inh,PLC-beta3 inh,ARFGAP1 inhibitor,HGIII-sPLA2 inh,ASAP1 inh,PLCg1 ctr,PLCb3 confirm
C/C(=N\NC(=O)c1cc(-c2cccc([N+](=O)[O-])c2)n[nH]1)c1ccc(F)cc1,-,-,-,-,-,.,.
Cc1ccc(NC(=O)n2ncc3c(C)cccc32)c(C)c1,10.6,-,-,-,-,-,-
CC(C)N(Cc1nc(-c2ccccc2)no1)C(=O)CN(C)S(=O)(=O)c1ccccc1,9.6,-,-,-,-,-,-
Cc1ccc(-n2nnnc2-c2cnc(-c3cccnc3)nc2C(F)(F)F)cc1,10.5,-,-,-,-,-,-
COC(=O)[C@]12C[C@H](CC(=O)N3CCC(c4ccccc4)CC3)C(=O)N(Cc3cccc4ccccc34)C1=C[C@H](COCc1ccccc1)O[C@@H]2C,-,-,.,-,.,.,.
N#Cc1ccc(OC[C@@H](O)CN2CCC(C(O)(c3ccccc3)c3ccccc3)CC2)cc1F,-,-,.,-,.,.,.
COC(=O)[C@]12C[C@H](CC(=O)N3CCN(C(=O)C4CC4)CC3)C(=O)N(Cc3ccccc3)C1=C[C@H](COCc1ccccc1)O[C@@H]2C,-,-,.,-,.,.,.
Cc1ccc2nsnc2c1S(=O)(=O)N1CCN(CCc2ccccc2)CC1,14.0,-,-,-,-,-,-
O=C(NC1CCCCC1)C(c1ccc2ncccc2c1)N(Cc1ccc2c(c1)OCO2)C(=O)c1cccs1 (stereo not given),9.6,-,-,-,-,-,-
CCOC(=O)c1c(NC(=O)COC)sc(C)c1C,-,-,-,-,-,.,.
Cc1[nH]c2ccccc2c1C(=O)CSC(=S)N(C)C1CCCCC1,-,-,-,-,-,.,.
Cc1ccc(O)c(C(C)c2c[nH]c3ccccc23)c1 (stereo not given),-,-,.,-,.,.,.
CN(NC(=O)NN(C)C(=O)c1ccccc1)C(=O)c1ccccc1,-,-,-,-,-,.,.
COC(=O)[C@]12C[C@H](CC(=O)NCCC(C)C)C(=O)N(CCC3=CCCCC3)C1=C[C@H](C(C)C)O[C@@H]2C1CC1,-,-,.,-,.,.,.
O=S(=O)(NC1=NCCC1)c1cccc(NS(=O)(=O)c2ccc(F)c(Cl)c2)c1,-,-,-,-,-,.,.
O=C(NCCc1ccc(O)cc1)c1[nH]c(C(F)(F)F)nc1-c1ccccc1,13,-,-,-,-,-,-
COc1ccc(NS(=O)(=O)c2ccc(SC)cc2)cc1,12,-,-,-,-,-,-
CS(=O)(=O)c1ccc(-c2nn[nH]n2)cc1,-,-,-,-,-,.,.
Cc1ccc(C(=O)NCCN2C3=NC[C@@H](Cc4ccccc4)N3C[C@H]2Cc2ccc(O)cc2)cc1Br,9.9,-,-,-,-,-,-
CC(=O)OCCCN1c2ccccc2Nc2nnc(-c3ccccc3)cc21,-,14.3,-,-,-,-,-
C/C=C/C(=O)Nc1cccc(C2=NOC3(C2)C[C@@H](C(N)=O)N(C(=O)c2cc([N+](=O)[O-])cc([N+](=O)[O-])c2C)C3)c1 (stereo not given in full),10.8,-,-,-,-,-,-
COC(=O)C[C@H]1C=C[C@@H](C(C(=O)OC)C(=O)OC)CN1C(C)=O,31,-,-,-,-,-,-

# Compound activity from PubChem BioAssay.
